Active and inactive are the calls of the source. No cut-off for these calls is given here.
Test system: HeLa
Assay: Induction of read through activity at CFTR gene premature termination codon UGA transfected in human HeLa cells assessed as increase in luciferase activity at 12 uM incubated for 24 hrs by steady-glo luciferase reporter gene assay
Format: cell-based
How it was run: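 HeLa cells were transiently transfected with pFLuc-opal (UGA stop) and treated for 24 h at 12 μM, with 12 μM PTC124 as reference. FLuc activity was then measured. pFLuc-WT transfected cells served as the positive control and untreated pFLuc-opal cells as the negative control.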
For O=C(O)c1ccc2nc(-c3ccccc3Cl)[nH]c2c1, the Activity was “Active”.
With COC(=O)c1csc(COc2cc(Cl)cc(Cl)c2)n1 the Activity was “Active”.
With O=C(O)c1cccc(-c2noc(-c3ccccc3F)n2)c1 [ATALUREN] the Activity was “Active”.
In the case of O=S(=O)(Oc1ccc(F)cc1F)c1cccc(S(=O)(=O)Oc2ccc(F)cc2F)c1, the Activity is reported as “Active”.
In the case of COC(=O)c1ccc2nc(-c3cc(Cl)cc(Cl)c3)oc2c1, the Activity is reported as “Active”.

Test system: not listed separately
Assay: Cytotoxicity against rat FRT cells at 12 uM after 24 to 72 hrs by trypan blue staining based assay
Format: cell-based
How it was run: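 Wild-type CFTR FRT cells treated with 12 μM compound, with 12 μM PTC124 as the control. Percentages of live and dead cells and cell proliferation were scored at 24, 48 and 72 h after treatment.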
For O=C(O)c1ccc2nc(-c3ccccc3Cl)[nH]c2c1, the Activity was “Non-Toxic”.
In the case of COC(=O)c1csc(COc2cc(Cl)cc(Cl)c2)n1, the Activity is reported as “Non-Toxic”.
For O=C(O)c1cccc(-c2noc(-c3ccccc3F)n2)c1 [ATALUREN], the Activity was “Non-Toxic”.
For O=S(=O)(Oc1ccc(F)cc1F)c1cccc(S(=O)(=O)Oc2ccc(F)cc2F)c1, the Activity was “Non-Toxic”.
For COC(=O)c1ccc2nc(-c3cc(Cl)cc(Cl)c3)oc2c1, the Activity was “Non-Toxic”.

Organism: Homo sapiens
Assay: Induction of mutation read through activity at human CFTR G542X mutant premature termination codon UGA transfected in FRT cells assessed as increase in CFTR protein expression at 12 uM incubated for 24 hrs by DAPI-staining based immunofluorescence microscopic analysis
Format: cell-based
How it was run: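 FRT cells stably carrying pTracer vectors with human G542X-CFTR or WT-CFTR cDNA were exposed to 12 μM compound for 24 h. CFTR was detected by immunofluorescence microscopy, with membrane stained red and nuclei stained with DAPI. Untreated G542X cells served as the negative control.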
With O=C(O)c1ccc2nc(-c3ccccc3Cl)[nH]c2c1 the Activity was “Active”.
With COC(=O)c1csc(COc2cc(Cl)cc(Cl)c2)n1 the Activity was “Active”.
